Results as given in ChEMBL document CHEMBL4265871, “Novel alkylated azoles as potent antifungals” (Eur J Med Chem, 2017).
≈ marks a conversion by molar mass, not a printed value.

Legend:
[1] = Selectivity index, ratio of […] for toxicity in human A549 cells to MIC50 for antifungal activity against Aspergillus nidulans ATCC 38163; type: cell-based; conditions: read-out: Selectivity Index
[2] = Selectivity index, ratio of EC50 for toxicity in human A549 cells to MIC50 for antifungal activity against ITC and FLC-resistant Candida albicans ATCC MYA-90819; type: cell-based; conditions: read-out: Selectivity Index
How it was run: (§1)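 Selectivity index is the EC50 against the mammalian line (A549 or BEAS-2B) divided by the MIC against the given fungal strain.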

[3] = Selectivity index, ratio of […] for toxicity in human BEAS2B cells to MIC50 for antifungal activity against Aspergillus flavus ATCC MYA-3631; type: cell-based; conditions: BEAS-2B cells, read-out: Selectivity Index
[4] = Selectivity index, ratio of EC50 for toxicity in human A549 cells to MIC50 for antifungal activity against Candida glabrata ATCC 2001; type: cell-based; conditions: read-out: Selectivity Index; how it was run: as §1
[5] = Selectivity index, ratio of […] for toxicity in human BEAS2B cells to MIC50 for antifungal activity against Aspergillus terreus ATCC MYA-3633; type: cell-based; conditions: BEAS-2B cells, read-out: Selectivity Index
Aspergillus flavus = assay: Antifungal activity against Aspergillus flavus ATCC MYA-3631 incubated for 48 hrs by CLSI M38-A2 protocol based method; type: functional; conditions: ATCC MYA-3631, 48 h, read-out: MIC100
Candida albicans [6] = assay: Antifungal activity against Candida albicans ATCC 10231 incubated for 48 hrs by modified CLSI M27-A3 protocol based method; type: functional; conditions: ATCC 10231, 48 h, read-out: MIC100
How it was run: (§2)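 For C. albicans ATCC 10231, C. krusei ATCC 6258 and C. parapsilosis ATCC 22019, MIC-0 was read, meaning complete growth inhibition. For azole controls, MIC-2 (50% growth inhibition) was reported instead. Caspofungin and voriconazole were tested here; other controls came from earlier work.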

[7] = Selectivity index, ratio of EC50 for toxicity in human A549 cells to MIC50 for antifungal activity against ITC and FLC-susceptible Candida albicans ATCC MYA-2876; type: cell-based; conditions: read-out: Selectivity Index; how it was run: as §1
[8] = Selectivity index, ratio of […] for toxicity in human A549 cells to MIC50 for antifungal activity against Aspergillus terreus ATCC MYA-3633; type: cell-based; conditions: read-out: Selectivity Index
Pichia kudriavzevii = assay: Antifungal activity against Candida krusei ATCC 6258 incubated for 48 hrs by modified CLSI M27-A3 protocol based method; type: functional; conditions: ATCC 6258, 48 h, read-out: MIC100; how it was run: as §2
[9] = Hemolytic activity in mouse erythrocytes assessed as hemolysis level at 7.8 ug/ml incubated for 1 hr at 37 degC; type: ADME, cell-based, Erythrocyte; conditions: read-out: Activity
How it was run: (§3)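 Mouse erythrocytes incubated 1 h at 37 °C with test agents over 1.95 to 125 µg/mL. Percent lysis is read for each concentration.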

[10] = Selectivity index, ratio of EC50 for toxicity in human BEAS2B cells to MIC50 for antifungal activity against Candida glabrata ATCC 2001; type: cell-based; conditions: BEAS-2B cells, read-out: Selectivity Index; how it was run: as §1
[11] = Selectivity index, ratio of EC50 for toxicity in human A549 cells to MIC50 for antifungal activity against Candida krusei ATCC 6258
Aspergillus terreus = assay: Antifungal activity against Aspergillus terreus ATCC MYA-3633 incubated for 48 hrs by CLSI M38-A2 protocol based method; type: functional; conditions: ATCC MYA-3633, 48 h, read-out: MIC100
Candida albicans [12] = assay: Antifungal activity against ITC and FLC-resistant Candida albicans ATCC MYA-1003 incubated for 48 hrs by modified CLSI M27-A3 protocol based method; type: functional; conditions: ATCC MYA-1003, 48 h
How it was run: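 Because these Candida strains show trailing growth, MIC-2 was read, meaning 50% growth inhibition. Caspofungin and voriconazole were tested here; other controls came from earlier work.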

[13] = Selectivity index, ratio of EC50 for toxicity in human A549 cells to MIC50 for antifungal activity against Candida albicans ATCC 64124; type: cell-based; conditions: read-out: Selectivity Index; how it was run: as §1
[14] = Selectivity index, ratio of EC50 for toxicity in human BEAS2B cells to MIC50 for antifungal activity against Candida albicans ATCC 64124; type: cell-based; conditions: BEAS-2B cells, read-out: Selectivity Index; how it was run: as §1
[15] = Toxicity in human BEAS2B cells assessed as reduction in cell viability incubated for 24 hrs by resazurin dye based assay; conditions: BEAS-2B cells
How it was run: (§4)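 Toxicity tested in the nucleated lines A549 and BEAS-2B to give EC50 values. Selectivity index is EC50 against the mammalian line divided by the MIC against a given fungal strain.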

[16] = Selectivity index, ratio of EC50 for toxicity in human BEAS2B cells to MIC50 for antifungal activity against ITC and FLC-resistant Candida albicans ATCC MYA-1003; type: cell-based; conditions: BEAS-2B cells, read-out: Selectivity Index; how it was run: as §1
in vitro = conditions: mouse, mouse erythrocytes
[17] = Hemolytic activity in mouse erythrocytes assessed as hemolysis level at 1.95 ug/ml incubated for 1 hr at 37 degC; type: ADME, cell-based, Erythrocyte; conditions: read-out: Activity; how it was run: as §3
[18] = Selectivity index, ratio of EC50 for toxicity in human A549 cells to MIC50 for antifungal activity against ITC and FLC-resistant Candida albicans ATCC MYA-1003; type: cell-based; conditions: read-out: Selectivity Index; how it was run: as §1
[19] = Hemolytic activity in mouse erythrocytes assessed as hemolysis level at 15.6 ug/ml incubated for 1 hr at 37 degC; type: ADME, cell-based, Erythrocyte; conditions: read-out: Activity; how it was run: as §3
[20] = Hemolytic activity in mouse erythrocytes assessed as hemolysis level at 31.3 ug/ml incubated for 1 hr at 37 degC; type: ADME, cell-based, Erythrocyte; conditions: read-out: Activity; how it was run: as §3
[21] = Selectivity index, ratio of EC50 for toxicity in human BEAS2B cells to MIC50 for antifungal activity against Candida krusei ATCC 6258; conditions: BEAS-2B cells
[22] = Hemolytic activity in mouse erythrocytes assessed as hemolysis level at 125 ug/ml incubated for 1 hr at 37 degC; type: ADME, cell-based, Erythrocyte; conditions: read-out: Activity; how it was run: as §3
[23] = Toxicity in human A549 cells assessed as reduction in cell viability incubated for 24 hrs by resazurin dye based assay; how it was run: as §4
[24] = Selectivity index, ratio of […] for toxicity in human BEAS2B cells to MIC50 for antifungal activity against Aspergillus nidulans ATCC 38163; type: cell-based; conditions: BEAS-2B cells, read-out: Selectivity Index
[25] = Selectivity index, ratio of EC50 for toxicity in human BEAS2B cells to MIC50 for antifungal activity against ITC and FLC-resistant Candida albicans ATCC MYA-90819; type: cell-based; conditions: BEAS-2B cells, read-out: Selectivity Index
How it was run: (§5)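 Ratio of the compound's EC50 against BEAS-2B cells to its MIC against the named C. albicans strain. […] For C. albicans strains other than ATCC 10231, trailing growth meant MIC-2 was taken, meaning 50% growth inhibition.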

[26] = Hemolytic activity in mouse erythrocytes assessed as hemolysis level at 3.9 ug/ml incubated for 1 hr at 37 degC; type: ADME, cell-based, Erythrocyte; conditions: read-out: Activity; how it was run: as §3
[27] = Selectivity index, ratio of EC50 for toxicity in human BEAS2B cells to MIC50 for antifungal activity against ITC and FLC-susceptible Candida albicans ATCC MYA-2310; type: cell-based; conditions: BEAS-2B cells, read-out: Selectivity Index; how it was run: as §5
[28] = Selectivity index, ratio of EC50 for toxicity in human BEAS2B cells to MIC100 for antifungal activity against Candida albicans ATCC 10231; type: cell-based; conditions: BEAS-2B cells, read-out: Selectivity Index; how it was run: as §1
[29] = Selectivity index, ratio of EC50 for toxicity in human A549 cells to MIC100 for antifungal activity against Candida albicans ATCC 10231; type: cell-based; conditions: read-out: Selectivity Index; how it was run: as §1

Row | Structure (SMILES) | selectivity ratio [1] | selectivity ratio [2] | selectivity ratio [3] | selectivity ratio [4] | selectivity ratio [5] | MIC (Aspergillus flavus) [µM] | MIC (Candida albicans [6]) [µM] | selectivity ratio [7] | selectivity ratio [8] | MIC (Pichia kudriavzevii) [µM] | hemolysis at 1 h, 7.8 ug/ml [9] [%] | selectivity ratio [10] | selectivity ratio [11] | MIC (Aspergillus terreus) [µM] | MIC50 (Candida albicans [12]) [µM] | selectivity ratio [13] | selectivity ratio [14] | EC50 at 24 h [15] [µg/mL] | selectivity ratio [16] | hemolysis at 1 h, 62.5 ug/ml (in vitro) [%] | further results
1 | CCCCCC(O)(Cn1cncn1)c1ccc(F)cc1F (centres undefined) | 32 | 8 | 2 | 4 | 1 | 52.8 (≈ 15.6 µg/mL) | 6.6 (≈ 1.95 µg/mL) | 4 | 1 | 0.81 (≈ 0.239 µg/mL) | 0 | 4 | 130 | > 106 | 6.6 (≈ 1.95 µg/mL) | 4 | 4 | > 31.3 | 16 | 25.2 | hemolysis at 1 h, 1.95 ug/ml [17]: 0%; selectivity ratio [18]: 16; hemolysis at 1 h, 15.6 ug/ml [19]: 0.9%; hemolysis at 1 h, 31.3 ug/ml [20]: 10.1%; selectivity ratio [21]: 130; hemolysis at 1 h, 125 ug/ml [22]: 45.4%; EC50 at 24 h [23]: > 31.3 µg/mL; selectivity ratio [24]: 32; selectivity ratio [25]: 8; hemolysis at 1 h, 3.9 ug/ml [26]: 0%; selectivity ratio [27]: 4; selectivity ratio [28]: 16; selectivity ratio [29]: 16
2 | CCCCCCC(O)(Cn1cncn1)c1ccccc1Cl (centres undefined) | 522 | 16 | 8 to 16 | 32 | 65 | 6.3 to 12.7 (≈ 1.94 to 3.91 µg/mL) | 25.3 (≈ 7.79 µg/mL) | 32 | 65 | 0.39 (≈ 0.12 µg/mL) | 0 | 32 | 261 | 1.6 (≈ 0.493 µg/mL) | 25.3 (≈ 7.79 µg/mL) | 1 | 1 | > 31.3 | 4 | 81.7 | hemolysis at 1 h, 1.95 ug/ml [17]: 0%; selectivity ratio [18]: 4; hemolysis at 1 h, 15.6 ug/ml [19]: 0%; hemolysis at 1 h, 31.3 ug/ml [20]: 0%; selectivity ratio [21]: 261; hemolysis at 1 h, 125 ug/ml [22]: 92%; EC50 at 24 h [23]: > 31.3 µg/mL; selectivity ratio [24]: 522; selectivity ratio [25]: 16; hemolysis at 1 h, 3.9 ug/ml [26]: 0%; selectivity ratio [27]: 16; selectivity ratio [28]: 4; selectivity ratio [29]: 4
3 | CCCCC(O)(Cn1cncn1)c1ccc(Cl)cc1Cl (centres undefined) [HEXACONAZOLE] | 130 | 16 | 8 | 8 | 32 | 12.4 (≈ 3.9 µg/mL) | 0.76 (≈ 0.239 µg/mL) | 16 | 32 | 0.19 (≈ 0.0597 µg/mL) | 0 | 8 | 522 | 3.1 (≈ 0.974 µg/mL) | 3.1 (≈ 0.974 µg/mL) | 8 | 8 | > 31.3 | 32 | 59 | hemolysis at 1 h, 1.95 ug/ml [17]: 0%; selectivity ratio [18]: 32; hemolysis at 1 h, 15.6 ug/ml [19]: 0%; hemolysis at 1 h, 31.3 ug/ml [20]: 0%; selectivity ratio [21]: 522; hemolysis at 1 h, 125 ug/ml [22]: 100%; EC50 at 24 h [23]: > 31.3 µg/mL; selectivity ratio [24]: 130; selectivity ratio [25]: 16; hemolysis at 1 h, 3.9 ug/ml [26]: 0%; selectivity ratio [27]: 16; selectivity ratio [28]: 130; selectivity ratio [29]: 130
